From ChEMBL document CHEMBL1124979, “4-Heterocyclyloxy-2H-1-benzopyran potassium channel activators” (1990)

Assays:
Rattus norvegicus [1] = organism: Rattus norvegicus; test: Dose required to reduce mean blood pressure by 30 mmHg in spontaneously hypertensive rats; format: functional
Procedure, shortened: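 Conscious male Okamoto SHR (280-330 g, baseline pressure >180 mmHg) fitted with an aortic catheter for continuous direct recording of mean arterial pressure over 3.5 h. Compounds active at the 1 mg/kg oral screen were given orally at 2-4 additional doses. Mean maximal falls were regressed linearly against log dose to derive ED30, the dose in […] lowering pressure by 30 mmHg.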

Rattus norvegicus [2] = test: Antihypertensive activity measured by maximum fall in the mean blood pressure after an oral administration of 1 mg/kg in spontaneously hypertensive rats; format: functional
Procedure, shortened: (§1)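 Conscious, unrestrained male spontaneously hypertensive rats (Okamoto strain, 280-330 g, blood pressure >180 mmHg), N ≥ 3, given a single 1 mg/kg oral screening dose. Mean arterial pressure was recorded directly via an aortic catheter from 1 h before to 3.5 h after dosing. The value is the mean of the maximum individual falls over 3.5 h; a fall under 18 mmHg counted as not significant.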

Rattus norvegicus [3] = test: Antihypertensive activity measured by maximum fall in the mean blood pressure after an oral administration of 1 mg/kg in spontaneously hypertensive rats; NS= Did not lower the blood pressure significantly; format: functional, organism-based; set-up: dose 1 mg/kg; procedure, shortened: as §1
[4] = Rattus norvegicus, Blood, read-out: ED30

SMILES	BP (Rattus norvegicus [2])	BP (Rattus norvegicus [3])	other results
CC1(C)Oc2ccc(C#N)cc2C(N2CCCC2=O)C1O (stereo unspecified) [CROMAKALIM]	78 mmHg	–	ED30 (Rattus norvegicus [1]; [4]): 0.11 mg/kg
CC(=O)OC1C(Oc2ccc(=O)[nH]n2)c2cc(C#N)ccc2OC1(C)C (stereo unspecified)	97 mmHg	–	–
CC1(C)Oc2ccc(C#N)cc2[C@@H](Oc2ccc(S)nn2)[C@@H]1O	–	Not significant	–
CC1(C)Oc2ccc(C(N)=S)cc2C(Oc2ccc(=O)[nH]n2)C1O (stereo unspecified)	–	Not significant	–
CC1(C)Oc2ccc(C#N)cc2[C@@H](Oc2cccnc2N)[C@@H]1O	–	Not significant	–
CC1(C)Oc2ccc(C#N)cc2[C@@H](Oc2cc(O)ncn2)[C@@H]1O	–	Not significant	–
CCn1nc(O[C@@H]2c3cc(C#N)ccc3OC(C)(C)[C@H]2O)ccc1=O	127 mmHg	–	ED30 (Rattus norvegicus [1]; [4]): 0.02 mg/kg
CC1(C)Oc2ccc(C#N)cc2[C@@H](n2ccc(O)cc2=O)[C@@H]1O	28 mmHg	–	–
CC(=O)Oc1ccn(C2=CC(C)(C)Oc3ccc(C#N)cc32)c(=O)c1	28 mmHg	–	–
CC1(C)Oc2ccc(C#N)cc2C(n2ccc(N)nc2=O)[C@@H]1O (stereo partly specified)	–	Not significant	–
CC1(C)C=C(Oc2ccc(S)nn2)c2cc(C#N)ccc2O1	–	Not significant	–
Cn1nc(OC2=CC(C)(C)Oc3ccc(C#N)cc32)ccc1=O	–	Not significant	–
CC1(C)Oc2ccc(C#N)cc2C(Oc2ccc(=O)[nH]n2)C1O (stereo unspecified)	129 mmHg	–	ED30 (Rattus norvegicus [1]; [4]): 0.014 mg/kg
CC1(C)Oc2ccc(C#N)cc2[C@@H](Oc2ccnc(O)c2)[C@@H]1O	104 mmHg	–	ED30 (Rattus norvegicus [1]; [4]): 0.006 mg/kg
CC1(C)Oc2ccc(C#N)cc2C(n2nc(N)ccc2=O)[C@@H]1O (stereo partly specified)	39 mmHg	–	–
CC1(C)C=C(Oc2ccc(=O)[nH]n2)c2cc(C#N)ccc2O1	–	Not significant	–
CC1(C)Oc2ccc(C#N)cc2[C@@H](Oc2ccc(O)nc2)[C@@H]1O	23 mmHg	–	–

SMILES	BP (Rattus norvegicus [2])	BP (Rattus norvegicus [3])	other results
COC(=O)c1ccc2c(c1)C(Oc1ccc(=O)[nH]n1)C(O)C(C)(C)O2 (stereo unspecified)	18 mmHg	–	–
CC1(C)Oc2ccc(C#N)cc2[C@H](Oc2ccc(=O)[nH]n2)[C@H]1O	–	Not significant	–
CC1(C)Oc2ccc(C(=N)S)cc2[C@@H](Oc2ccnc(O)c2)[C@@H]1O	–	Not significant	–
CC1(C)Oc2ccc(C#N)cc2[C@@H](Oc2cccnc2O)[C@@H]1O	–	Not significant	–
CC1(C)C=C(n2ccc(O)cc2=O)c2cc(C#N)ccc2O1	19 mmHg	–	–
CC1(C)Oc2ccc(C#N)cc2[C@@H](n2[nH]c(=O)ccc2=O)[C@@H]1O	–	Not significant	–
CC1(C)Oc2ccc([N+](=O)[O-])cc2C(Oc2ccc(=O)[nH]n2)C1O (stereo unspecified)	78 mmHg	–	–
CC1(C)Oc2ccc([N+](=O)[O-])cc2[C@@H](Oc2ccnc(O)c2)[C@@H]1O	117 mmHg	–	ED30 (Rattus norvegicus [1]; [4]): 0.013 mg/kg
Cn1ccc(O[C@@H]2c3cc(C#N)ccc3OC(C)(C)[C@H]2O)cc1=O	83 mmHg	–	–
CC1(C)Oc2ccc(Br)cc2C(Oc2ccc(=O)[nH]n2)C1O (stereo unspecified)	–	Not significant	–
CC1(C)Oc2ccc(C#N)cc2C(n2ccc(N)cc2=O)[C@@H]1O (stereo partly specified)	–	Not significant	–
CC1(C)C=C(Oc2ccnc(O)c2)c2cc(C#N)ccc2O1	–	Not significant	–
Cn1nc(O[C@@H]2c3cc(C#N)ccc3OC(C)(C)[C@H]2O)ccc1=O (stereo in doubt; 14a)	–	–	ED30 (Rattus norvegicus [1]; [4]): 0.018 mg/kg; BP (Rattus norvegicus [2]; 1 mg/kg): 124 mmHg
CC(C)n1nc(O[C@@H]2c3cc(C#N)ccc3OC(C)(C)[C@H]2O)ccc1=O	32 mmHg	–	–
Cn1nc(O[C@H]2c3cc(C#N)ccc3OC(C)(C)[C@@H]2O)ccc1=O	19 mmHg	–	–
Cn1nc(O[C@@H]2c3cc(C#N)ccc3OC(C)(C)[C@H]2O)ccc1=O (stereo in doubt; 22a)	–	–	ED30 (Rattus norvegicus [1]): 0.013 mg/kg; BP (Rattus norvegicus [2]; 1 mg/kg): 151 mmHg
COC(=O)c1ccc2c(c1)[C@@H](Oc1ccnc(O)c1)[C@H](O)C(C)(C)O2	–	Not significant	–
